Data: ChEMBL document CHEMBL1138061, “A thienopyridazinone-based melanin-concentrating hormone receptor 1 antagonist with potent in vivo anorectic properties” (J Med Chem, 2006)

How the values were obtained:
[1] = biological target: T1, Melanin-concentrating hormone receptor 1 (Rattus norvegicus, UniProt P97639); assay: Binding affinity to chimeric rat/human MCH1R stably expressed in HEK293 cells; assay type: cell-based
Method in brief: (§1)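 Each value is the average of at least two replicate determinations.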

[2] = Intrinsic clearance in human liver microsomes; assay type: ADME, Microsome
Method in brief: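 Intrinsic human clearance was determined in human liver microsomes. Standard error is estimated below 10%, based on a reference compound run as a standard.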

[3] = Brain to plasma ratio in Sprague-Dawley rat at 10 mg/kg, po and 2.5 mg/kg, iv after 4 hours; assay type: ADME, organism-based
Method in brief: (§2)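 Rats dosed 10 mg kg-1 orally and 2.5 mg kg-1 iv. AUC and Cmax come from the oral dose. Brain levels were measured 1 h and 4 h after oral dosing and expressed as brain/plasma ratios at those times. Vd, clearance and t1/2 were derived from the same dosing.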

[4] = biological target: T1, Melanin-concentrating hormone receptor 1; assay: Activity at chimeric rat/human MCH1R by accumulation of GTPgammaS; method in brief: as §1
[5] = Clearance in Sprague-Dawley rat at 10 mg/kg, po and 2.5 mg/kg, iv; assay type: ADME, organism-based; conditions: in vivo
[6] = AUC in Sprague-Dawley rat at 10 mg/kg, po; assay type: ADME, organism-based; design: dose 10 mg/kg, route oral; conditions: plasma; method in brief: as §2
[7] = Half life in Sprague-Dawley rat at 10 mg/kg, po and 2.5 mg/kg, iv; assay type: ADME, organism-based; conditions: in vivo; method in brief: as §2
[8] = Bioavailability in Sprague-Dawley rat at 10 mg/kg, po and 2.5 mg/kg, iv; assay type: ADME, organism-based; conditions: in vivo
[9] = Volume of distribution in Sprague-Dawley rat at 10 mg/kg, po and 2.5 mg/kg, iv; assay type: ADME, organism-based; conditions: in vivo, read-out: Vdss; method in brief: as §2
[10] = Cmax in Sprague-Dawley rat plasma at 10 mg/kg, po; assay type: ADME, organism-based; design: dose 10 mg/kg, route oral; method in brief: as §2
[11] = Brain concentration in Sprague-Dawley rat at 10 mg/kg, po after 1 hour; assay type: ADME, organism-based; design: dose 10 mg/kg, route oral; conditions: read-out: Drug uptake; method in brief: as §2
[12] = Brain concentration in Sprague-Dawley rat at 10 mg/kg, po after 4 hours; assay type: ADME, organism-based; design: dose 10 mg/kg, route oral; conditions: read-out: Drug uptake; method in brief: as §2
[13] = Brain to plasma ratio in Sprague-Dawley rat at 10 mg/kg, po and 2.5 mg/kg, iv after 1 hour; assay type: ADME, organism-based; method in brief: as §2
[14] = biological target: T2, Voltage-gated inwardly rectifying potassium channel KCNH2 (Homo sapiens, UniProt Q12809); assay: Displacement of [3H]dofetilide from human ERG channel
[15] = biological target: Melanin-concentrating hormone receptor 1 (Rattus norvegicus) (UniProt P97639); assay: Inhibition of chimeric rat/human MCH1R at 10 uM
Method in brief: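 Single-concentration test at 10 µM, reported as percent inhibition of MCH1R; values averaged from at least two replicates.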

[16] = biological target: T3, Muscarinic acetylcholine receptor M1 (Homo sapiens, UniProt P11229); assay: Binding affinity to muscarinic M1R
T3 sequence (P11229 whole entry): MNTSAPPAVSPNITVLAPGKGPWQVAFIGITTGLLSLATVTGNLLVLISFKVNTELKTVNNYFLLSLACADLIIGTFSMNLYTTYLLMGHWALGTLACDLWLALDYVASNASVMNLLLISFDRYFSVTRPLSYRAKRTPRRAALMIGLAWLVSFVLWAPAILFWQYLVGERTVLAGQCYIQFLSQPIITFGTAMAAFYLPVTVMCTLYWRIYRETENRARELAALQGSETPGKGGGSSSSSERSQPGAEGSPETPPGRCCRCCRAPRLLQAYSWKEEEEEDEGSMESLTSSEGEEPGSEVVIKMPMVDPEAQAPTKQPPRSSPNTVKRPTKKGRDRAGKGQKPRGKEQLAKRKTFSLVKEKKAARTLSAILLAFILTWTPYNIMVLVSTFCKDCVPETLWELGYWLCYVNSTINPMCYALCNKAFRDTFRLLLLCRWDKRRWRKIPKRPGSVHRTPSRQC

[17] = biological target: Muscarinic acetylcholine receptor M3 (Homo sapiens, UniProt P20309); assay: Binding affinity to muscarinic M3R
[18] = biological target: CYP2D6 (Homo sapiens, UniProt P10635); assay: Inhibition of cytochrome P450 2D6 at 5 uM; assay type: ADME; conditions: read-out: Activity
[19] = biological target: CYP3A4 (Homo sapiens, UniProt P08684); assay: Inhibition of cytochrome P450 3A4 at 5 uM; assay type: ADME; conditions: read-out: Activity
[20] = Selectivity for MCH1R over muscarinic M3R
[21] = biological target: T2, Voltage-gated inwardly rectifying potassium channel KCNH2; assay: Affinity for human ERG channel by patch clamp assay; assay type: functional
[22] = Plasma concentration in Sprague-Dawley rats at 1 mg/kg after 1 day; assay type: ADME, organism-based; design: dose 1 mg/kg; conditions: rat
[23] = Plasma concentration in Sprague-Dawley rats at 1 mg/kg after 14 days; assay type: ADME, organism-based; design: dose 1 mg/kg; conditions: rat

T1 sequence (P97639 whole entry, looked up): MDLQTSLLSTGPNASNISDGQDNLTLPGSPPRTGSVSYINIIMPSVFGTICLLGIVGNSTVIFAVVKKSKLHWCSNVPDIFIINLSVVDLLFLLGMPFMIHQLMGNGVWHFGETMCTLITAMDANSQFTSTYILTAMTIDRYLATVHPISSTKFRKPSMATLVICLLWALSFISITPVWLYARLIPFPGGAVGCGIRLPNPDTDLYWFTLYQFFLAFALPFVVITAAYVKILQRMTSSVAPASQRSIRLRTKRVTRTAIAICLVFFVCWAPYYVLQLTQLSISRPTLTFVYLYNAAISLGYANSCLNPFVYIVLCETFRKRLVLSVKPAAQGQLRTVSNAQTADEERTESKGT
T2 sequence (Q12809 whole entry): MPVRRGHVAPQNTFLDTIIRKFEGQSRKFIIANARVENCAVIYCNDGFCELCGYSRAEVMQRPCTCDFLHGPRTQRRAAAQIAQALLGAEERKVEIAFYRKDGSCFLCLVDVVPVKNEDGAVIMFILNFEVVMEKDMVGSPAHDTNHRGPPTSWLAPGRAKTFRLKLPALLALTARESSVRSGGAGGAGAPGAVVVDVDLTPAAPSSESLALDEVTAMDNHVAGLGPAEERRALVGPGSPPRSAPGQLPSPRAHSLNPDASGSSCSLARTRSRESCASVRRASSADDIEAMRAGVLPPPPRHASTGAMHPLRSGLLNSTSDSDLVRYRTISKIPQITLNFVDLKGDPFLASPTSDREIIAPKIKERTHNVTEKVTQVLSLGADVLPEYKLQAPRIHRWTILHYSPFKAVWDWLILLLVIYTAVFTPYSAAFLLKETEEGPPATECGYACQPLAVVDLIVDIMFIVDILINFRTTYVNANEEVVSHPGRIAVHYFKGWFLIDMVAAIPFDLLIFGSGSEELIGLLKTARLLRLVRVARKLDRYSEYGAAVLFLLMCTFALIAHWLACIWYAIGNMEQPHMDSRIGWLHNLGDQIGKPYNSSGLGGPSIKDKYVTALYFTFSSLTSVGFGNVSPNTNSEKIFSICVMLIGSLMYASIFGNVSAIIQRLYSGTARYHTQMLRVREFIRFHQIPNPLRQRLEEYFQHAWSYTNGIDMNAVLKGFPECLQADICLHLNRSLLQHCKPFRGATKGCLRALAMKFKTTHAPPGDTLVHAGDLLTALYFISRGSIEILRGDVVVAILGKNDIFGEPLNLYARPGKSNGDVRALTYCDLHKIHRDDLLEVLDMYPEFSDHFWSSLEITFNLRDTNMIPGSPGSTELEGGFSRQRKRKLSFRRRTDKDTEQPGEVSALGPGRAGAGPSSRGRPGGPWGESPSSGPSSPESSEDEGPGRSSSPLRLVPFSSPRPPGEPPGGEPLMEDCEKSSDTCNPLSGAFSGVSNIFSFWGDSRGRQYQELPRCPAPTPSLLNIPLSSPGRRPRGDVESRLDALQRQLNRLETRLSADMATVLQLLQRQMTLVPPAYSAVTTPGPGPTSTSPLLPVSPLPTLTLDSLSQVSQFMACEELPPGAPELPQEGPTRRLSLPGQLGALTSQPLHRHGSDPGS
Sequence of CYP3A4 (P08684 whole entry): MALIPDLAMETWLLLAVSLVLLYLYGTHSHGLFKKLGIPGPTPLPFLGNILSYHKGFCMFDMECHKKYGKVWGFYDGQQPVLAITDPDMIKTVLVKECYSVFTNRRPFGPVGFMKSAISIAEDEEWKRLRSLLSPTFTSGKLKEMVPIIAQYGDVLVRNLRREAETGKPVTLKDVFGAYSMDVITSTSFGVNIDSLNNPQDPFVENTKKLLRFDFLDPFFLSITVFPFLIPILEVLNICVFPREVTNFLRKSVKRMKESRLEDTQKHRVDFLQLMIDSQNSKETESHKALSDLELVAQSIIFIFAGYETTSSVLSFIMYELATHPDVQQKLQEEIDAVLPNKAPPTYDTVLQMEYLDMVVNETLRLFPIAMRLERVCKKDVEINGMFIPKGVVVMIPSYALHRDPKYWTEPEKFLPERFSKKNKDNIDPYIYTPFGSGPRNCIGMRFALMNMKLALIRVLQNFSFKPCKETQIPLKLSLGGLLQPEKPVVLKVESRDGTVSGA
Sequence of Melanin-concentrating hormone receptor 1 (Rattus norvegicus) (P97639 whole entry): as the sequence (P97639 whole entry, looked up) above
Sequence of CYP2D6 (P10635 whole entry): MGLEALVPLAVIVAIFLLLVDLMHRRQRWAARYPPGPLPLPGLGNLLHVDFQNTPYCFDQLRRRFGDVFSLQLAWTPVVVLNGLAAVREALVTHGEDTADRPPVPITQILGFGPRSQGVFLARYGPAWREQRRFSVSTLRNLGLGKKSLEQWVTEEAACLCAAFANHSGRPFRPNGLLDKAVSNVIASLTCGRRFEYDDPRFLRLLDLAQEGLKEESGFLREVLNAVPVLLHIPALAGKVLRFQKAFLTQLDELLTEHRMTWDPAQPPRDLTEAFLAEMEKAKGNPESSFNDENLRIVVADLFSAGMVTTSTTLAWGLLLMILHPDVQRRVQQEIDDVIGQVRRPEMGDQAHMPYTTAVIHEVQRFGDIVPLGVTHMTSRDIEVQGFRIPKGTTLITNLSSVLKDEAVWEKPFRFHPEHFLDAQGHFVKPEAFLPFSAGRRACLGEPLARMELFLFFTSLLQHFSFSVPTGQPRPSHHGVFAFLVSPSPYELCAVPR
Sequence of Muscarinic acetylcholine receptor M3 (P20309 whole entry): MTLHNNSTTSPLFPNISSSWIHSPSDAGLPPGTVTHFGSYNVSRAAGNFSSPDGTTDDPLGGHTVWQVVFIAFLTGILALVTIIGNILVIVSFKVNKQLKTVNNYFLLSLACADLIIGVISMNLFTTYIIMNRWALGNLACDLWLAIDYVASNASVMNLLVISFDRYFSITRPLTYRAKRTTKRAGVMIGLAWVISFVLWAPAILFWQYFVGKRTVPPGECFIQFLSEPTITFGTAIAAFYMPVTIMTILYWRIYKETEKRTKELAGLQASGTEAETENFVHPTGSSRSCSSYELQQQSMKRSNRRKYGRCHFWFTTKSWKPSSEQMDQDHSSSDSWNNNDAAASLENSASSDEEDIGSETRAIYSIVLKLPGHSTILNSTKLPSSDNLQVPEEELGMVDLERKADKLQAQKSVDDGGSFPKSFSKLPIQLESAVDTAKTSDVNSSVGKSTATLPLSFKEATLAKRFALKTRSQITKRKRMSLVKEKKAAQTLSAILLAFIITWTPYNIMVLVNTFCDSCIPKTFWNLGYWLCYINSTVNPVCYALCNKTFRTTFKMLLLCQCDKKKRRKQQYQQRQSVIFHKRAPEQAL

| Ki [1] | CLint scaled [2] | SMILES | other results |
| --- | --- | --- | --- |
| 1.1 nM | 21 mL/min/kg | CN(C)[C@@H]1CCN(c2ccc(-n3ncc4cc(-c5ccc(Cl)cc5)ccc4c3=O)cn2)C1 | – |
| 11 nM | 8.8 mL/min/kg | CN[C@H]1CCN(c2ccc(-n3ncc4cc(-c5ccc(OC)cc5C)ccc4c3=O)cn2)C1 | – |
| 1.9 nM | 9.2 mL/min/kg | CCN[C@H]1CCN(c2ccc(-n3ncc4cc(-c5ccc(Cl)cc5)ccc4c3=O)cn2)C1 | – |
| 1.2 nM | 8.9 mL/min/kg | CN[C@H]1CCN(c2ccc(-n3ncc4cc(-c5ccc(Cl)cc5)ccc4c3=O)cn2)C1 | Kp at 4 h [3]: 23; IC50 [4]: 8.5 nM; clearance [5]: 17 mL/min/kg; AUC [6]: 2200 ng·h/mL; half-life [7]: 9.4 h; bioavailability [8]: 22%; Vd [9]: 14 L/kg; Cmax [10]: 140 ng/mL; concentration at 1 h [11]: 94 ng/g; concentration at 4 h [12]: 1700 ng/g; Kp at 1 h [13]: 7.8 |
| 3.1 nM | – | CN[C@H]1CCN(c2ccc(-n3ncc4cc(-c5ccc(C(F)(F)F)cc5)sc4c3=O)cn2)C1 | – |
| 10 nM | 6 mL/min/kg | CN[C@@H]1CCN(c2ccc(-n3ncc4cc(-c5ccc(C(F)(F)F)cc5)ccc4c3=O)cn2)C1 | – |
| 1.5 nM | 12 mL/min/kg | CN[C@@H]1CCN(c2ccc(-n3ncc4cc(-c5ccc(Cl)cc5)ccc4c3=O)cn2)C1 | – |
| 1.1 nM | 12 mL/min/kg | CN(C)[C@H]1CCN(c2ccc(-n3ncc4cc(-c5ccc(Cl)cc5)ccc4c3=O)cn2)C1 | – |
| 21 nM | 28 mL/min/kg | CN(C)[C@H]1CCN(c2ccc(-n3ncc4cc(-c5ccc(C(F)(F)F)cc5)oc4c3=O)cn2)C1 | – |
| 8.4 nM | 26 mL/min/kg | CN[C@H]1CCN(c2ccc(-n3ncc4cc(-c5ccc(C(F)(F)F)cc5)ccc4c3=O)cn2)C1 | – |
| 3.3 nM | 8.5 mL/min/kg | CN[C@@H]1CCN(c2ccc(-n3ncc4cc(-c5ccc(C(F)(F)F)cc5)sc4c3=O)cn2)C1 | Kp at 4 h [3]: 3.1; Ki [16]: 260 nM; Ki [17]: 160 nM; inhibition at 5 µM [18]: < 10%; inhibition at 5 µM [19]: < 10%; Selectivity ratio [20]: 50; IC50 [21]: 1800 nM; concentration at 24 h [22]: 280 nM; concentration at 336 h [23]: 790 nM; IC50 [4]: 7.7 nM; clearance [5]: 4.3 mL/min/kg; AUC [6]: 8400 ng·h/mL; half-life [7]: 11 h; bioavailability [8]: 24%; Vd [9]: 4.1 L/kg; Cmax [10]: 500 ng/mL; concentration at 1 h [11]: 190 ng/g; concentration at 4 h [12]: 1200 ng/g; Kp at 1 h [13]: 1.4 |

The next lines start with the molecule.

| SMILES | Ki [1] | CLint scaled [2] | other results |
| --- | --- | --- | --- |
| CN(C)[C@H]1CCN(c2ccc(-n3ncc4cc(-c5ccc(C(F)(F)F)cc5)sc4c3=O)cn2)C1 | 4.4 nM | 18 mL/min/kg | – |
| O=c1c2ccc(-c3ccc(Cl)cc3)cc2cnn1-c1ccc(N2CC[C@H](N3CCCC3)C2)nc1 | 1.6 nM | 16 mL/min/kg | – |
| CN[C@@H]1CCN(c2ccc(-n3ncc4cc(-c5ccc(OC)cc5)sc4c3=O)cn2)C1 | 1.3 nM | 720 mL/min/kg | – |
| CN(C)[C@H]1CCN(c2ccc(-n3ncc4cc(-c5ccc(C(F)(F)F)cc5)n(C)c4c3=O)cn2)C1 | 14 nM | 48 mL/min/kg | – |
| CN[C@@H]1CCN(c2ccc(-n3ncc4cc(-c5ccc(F)cc5)sc4c3=O)cn2)C1 | 2.5 nM | 8.2 mL/min/kg | – |
| CNC1CCN(c2ccc(NC(=O)c3ccc(-c4ccccc4)cc3)cn2)C1 (stereo not given) | – | – | Ki [14]: 200 nM |
| CN[C@@H]1CCN(c2ccc(-n3ncc4cc(-c5ccc(Cl)cc5)sc4c3=O)cn2)C1 | 1.9 nM | 8.4 mL/min/kg | – |
| CN(C)[C@H]1CCN(c2ccc(-n3ncc4cc(-c5ccc(C(F)(F)F)cc5)[se]c4c3=O)cn2)C1 | – | 27 mL/min/kg | inhibition [15]: 28% |
| CN[C@H]1CCN(c2ccc(-n3ncc4cc(-c5ccc(F)cc5)sc4c3=O)cn2)C1 | 2 nM | 12 mL/min/kg | – |
| CCc1ccc(-c2cc3cnn(-c4ccc(N5CC[C@@H](NC)C5)nc4)c(=O)c3s2)cc1 | 2.6 nM | 155 mL/min/kg | – |
